# Shown are actives, neighbours in structure and some others; about 2.2% of the full set was active somewhere.
# RBBP9 inhibitor = human RBBP9 inhibitors, primary screen, biochemical, fluorescence polarization, FP-Rh probe, HTS; recombinant RBBP9; AID 1515, 2009; Serine hydrolase RBBP9 (Homo sapiens), O75884; actives 0.2% (n = 220,000); inhibition, % at 7.94 µM;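 active means inhibition above the campaign mean of all tested compounds plus 3 SD, cut at about 14% in these data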;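 further: plate controls were DMSO wells with RBBP9 for no effect and wells lacking RBBP9 protein for full effect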
# Target sequence (O75884 whole entry, looked up): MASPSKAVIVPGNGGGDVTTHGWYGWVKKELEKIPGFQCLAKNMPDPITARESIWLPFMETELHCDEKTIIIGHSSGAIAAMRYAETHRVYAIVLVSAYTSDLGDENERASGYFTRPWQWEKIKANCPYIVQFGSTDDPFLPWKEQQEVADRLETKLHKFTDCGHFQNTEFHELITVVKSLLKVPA
#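 Measured by: FP readout at 525/598 nm; material: recombinant human RBBP9; also added: Serine-hydrolase probe FP-Rh, 375 nM pre-mixing; medium: Tris buffer pH 8.0, NaCl, Pluronic; replication: one well per compound; doses: one concentration, 7.94 µM nominal, 0.794% DMSO; timing: preincubation 30 min plus labeling 45 min at 25 °C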
# Mcl-1 Bim block = inhibitors of Bim peptide binding to Mcl-1, primary screen, biochemical, bead-based flow cytometry, multiplex. actives 0.1% (n = 190,000). Bim peptide-Mcl-1 binding. AID 1009, 2008. inhibition, % at 10 µM; in the data active means inhibition above about 40%;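 further: 0% = no compound tracer wells and 100% = peptide blocker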
# Mcl1-Noxa inh = Mcl-1/Noxa binding inhibitors, primary screen, biochemical, TR-FRET, 1536-well. Induced myeloid leukemia cell differentiation protein Mcl-1 (Homo sapiens), Q07820. TR-FRET Mcl-1/Noxa peptide binding, 2 h. inhibition, % at 21.7 µM. actives 1.5% (n = 220,000). AID 1022, 2008;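 active means compounds that cut the protein-peptide binding signal by more than 50% relative to plate controls in a single-dose test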;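 further: His-tagged Mcl-1 with rhodamine Noxa BH3 peptide and terbium anti-His antibody; 0% = Mcl-1 plus Noxa peptide wells and 100% = peptide-only wells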
# EBV gp42 block = Epstein-Barr virus gp42 inhibitors, primary screen, biochemical, uHTS, fluorescence polarization; Glycoprotein 42 (Epstein-Barr virus (strain AG876)), Q1HVG2; Fluorescence polarization binding assay, mP read-out; inhibition, % (tested at 21.74 µM); actives 0.42% (n = 220,000); AID 1085, 2008; in the data active means inhibition above about 50%
# Target sequence (Q1HVG2 whole entry, looked up): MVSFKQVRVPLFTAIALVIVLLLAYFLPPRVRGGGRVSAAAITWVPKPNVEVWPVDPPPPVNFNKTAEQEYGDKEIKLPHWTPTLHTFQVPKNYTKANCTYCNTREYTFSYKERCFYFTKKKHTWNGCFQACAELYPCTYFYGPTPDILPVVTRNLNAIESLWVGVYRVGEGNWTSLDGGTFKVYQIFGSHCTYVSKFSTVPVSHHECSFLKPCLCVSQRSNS
# Mcl1-Bid inh = Mcl-1/Bid binding inhibitors, primary screen, biochemical, TR-FRET, 1536-well; inhibition, % at 21.7 µM; actives 0.97% (n = 220,000); AID 1021, 2008; TR-FRET Mcl-1/Bid-Dy647 peptide binding;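 active means compounds that cut the binding signal by more than half at the single screening dose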;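 further: His-tagged Mcl-1 with europium anti-His antibody binding Bid BH3 peptide; 0% = Mcl-1 plus peptide wells and 100% = peptide-only wells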
# MCL1 BIM primary = inhibitors of MCL1 binding to BIM-BH3, primary screen, biochemical, fluorescence polarization | GST-MCL1 / FITC-Bim-BH3 fluorescence polarization | inhibition, % at 10.9 µM | actives 0.68% (n = 320,000);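 active means inhibition above the mean inhibition of all tested compounds plus 3 SD, set per campaign, cut at about 40% in these data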;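 further: 0% = DMSO wells and 100% = unlabeled Bim-BH3 peptide control; higher means more loss of mP so more displacement of Bim peptide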
# BCLXL inh confirm = Bcl-xL inhibitors blocking Bim BH3 binding, confirmation, counter-screen for MCL1 inhibitor project, biochemical, fluorescence polarization | shares compounds with MCL1 BIM primary | GST-Bcl-xL / FITC-Bim BH3 peptide FP binding | inhibition, % at 10.9 µM | actives 54% (n = 1,700) | AID 2166, 2009;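 active means inhibition above a cutoff equal to the mean inhibition of all tested compounds plus 3 SD, cut at about 30% in these data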;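 further: 0% = DMSO wells and 100% = unlabeled Bim BH3 control peptide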
# Target sequence (Q07817 whole entry, looked up): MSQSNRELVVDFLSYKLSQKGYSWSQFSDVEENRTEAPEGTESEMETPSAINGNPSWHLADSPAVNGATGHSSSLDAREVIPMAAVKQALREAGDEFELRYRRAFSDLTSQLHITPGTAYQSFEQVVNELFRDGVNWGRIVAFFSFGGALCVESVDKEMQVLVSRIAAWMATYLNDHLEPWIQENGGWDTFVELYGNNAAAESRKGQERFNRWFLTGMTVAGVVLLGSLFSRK
# MCL1 inh confirm = inhibitors of MCL1 binding to BIM-BH3, confirmation, biochemical, fluorescence polarization, triplicate | GST-MCL1 / FITC-Bim-BH3 fluorescence polarization | inhibition, % at 10.9 µM | shares compounds with MCL1 BIM primary | AID 2168, 2009 | actives 61% (n = 1,700);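 active means inhibition above the average of all tested compounds plus 3 SD, cut at about 40% in these data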;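 further: 0% = DMSO wells and 100% = unlabeled Bim-BH3 control peptide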
# Starred values were filed as active, the others as inactive; / = no result given; + = active, no number.
SMILES,RBBP9 inhibitor,Mcl-1 Bim block,Mcl1-Noxa inh,EBV gp42 block,Mcl1-Bid inh,MCL1 BIM primary,BCLXL inh confirm,MCL1 inh confirm
CCCCn1c(=O)[nH]c2nc3cc(NC(C)=O)ccc3nc2c1=O,4,/,-1,79*,-10,59*,75*,95*
O=C(COc1cccc2ccccc12)N/N=C/c1ccccc1OCc1ccc(C(=O)O)cc1,-7,-1,33,-5,-27,49*,6,39
CC(C)CNC(=O)C(=O)NNC(=O)C1CCCCC1,-6,3,1,-12,-19,5,/,/
Cc1cc[n+](-c2[nH]c(=O)sc2/C=N/NC([S-])=Nc2ccccc2)cc1C,0,0,18,64*,-62,163*,104*,149*
CC(C)(C)NC(=O)NC(=O)CN1CCCc2ccccc21,-3,-4,-3,-2,-72,84*,11,13
NC(=O)c1sc2nc3c(c(-c4ccco4)c2c1N)CCCC3,-2,/,31,3,-84,3,/,/
COc1ccccc1NC(=O)CSc1sc2c(O)cc(=O)[nH]c2c1C#N,/,/,/,/,/,45*,16,27
Cc1cc(C)c[n+](-c2nc3ccccc3nc2[N-]S(=O)(=O)c2ccc(Br)s2)c1,-6,-3,15,66*,10,47*,63*,92*
COc1ccc2cc(C(=O)/C=C/c3cc(OC)c(O)c(OC)c3)ccc2c1,/,/,/,/,/,-1,/,/
COC(=O)c1ccccc1NCc1cc(=O)oc2cc(O)c(O)cc12,/,/,/,/,/,60*,23,65*
CC(OC(=O)c1cc(=O)[nH]c2ccccc12)C(=O)c1ccccc1 (configuration not stated),0,1,10,-3,11,143*,3,-3
CCOc1cc(C(c2c(O)nc(SC)[nH]c2=O)c2c(O)nc(SC)[nH]c2=O)ccc1O,/,/,/,/,/,97*,65*,76*
CCCCN(C(=O)c1cc(-c2ccco2)nc2ccccc12)c1c(N)n(CCCC)c(=O)[nH]c1=O,/,/,/,/,/,45*,17,31
CCCCNc1c(N)n(CCCC)c(=O)[nH]c1=O,4,1,10,38,-47,52*,56*,79*
Cc1ccc(C2=N/C(=C/N3CCOCC3)C(=O)O2)cc1,-6,9,14,-12,-40,5,/,/
Cc1cccc(-n2nnnc2-c2cnccc2C(F)(F)F)c1C,-4,/,14,-12,-11,10,/,/
O=C(NCc1ccccc1)c1ccc2nc(-c3ccco3)c(-c3ccco3)nc2c1,4,4,102*,2,12,81*,43*,69*
Cc1ccc(-c2[nH]c(=O)n3ccncc23)s1,-12,2,9,28,-90,57*,66*,91*
CN(CC(=O)Nc1ccc(Cl)cc1)C(=O)Cc1c(F)cccc1Cl,/,/,/,/,/,-24,/,/
COc1ccc(C2CC(c3ccc(OC)cc3OC(C)=O)=NN2C(=O)c2ccccc2)cc1 (configuration not stated),/,/,/,/,/,92*,36*,49*
Cc1ccc(-c2cc(C(=O)O)c3cc(Br)ccc3n2)o1,0,1,93*,-19,18,75*,28,44*
CC(OC(=O)c1cccc(S(=O)(=O)N2CCCCCC2)c1)C(=O)Nc1ccc(S(N)(=O)=O)cc1 (configuration not stated),/,/,/,/,/,-8,/,/
CCn1c(SCC(=O)Nc2ccc3c(c2)OCO3)nc2c1c(=O)n(C)c(=O)n2C,1,2,9,-26,-45,3,/,/
CCCN1Cc2cccc(C(=O)NCCc3cccc(C)c3)c2C1=O,/,/,/,/,/,0,/,/
CCCC(=O)OCCNc1cc(Sc2nccn2C)c2nonc2c1[N+](=O)[O-],-2,-5,21,0,-56,9,/,/
SMILES,RBBP9 inhibitor,Mcl-1 Bim block,Mcl1-Noxa inh,EBV gp42 block,Mcl1-Bid inh,MCL1 BIM primary,BCLXL inh confirm,MCL1 inh confirm
Nc1c(C(=O)C2CC2)sc2nc(-c3cccs3)cc(C(F)(F)F)c12,-11,-5,-32,-111,-23,72*,13,-17
Cc1nn(-c2ccccc2)c(C)c1/C=N/NC(=O)CSc1nc2ccccc2c(=O)n1-c1ccc(Br)cc1,-11,0,6,-6,11,2,/,/
Oc1ccc(/C=N/Nc2ncnc3c2ncn3Cc2ccccc2)cc1O,-2,-4,24,3,-61,57*,11,33
CCC(=O)Nc1nc2n(n1)C(c1ccc(OC)cc1)C=C(c1ccccc1)N2 (configuration not stated),5,-3,16,60*,-31,60*,75*,92*
CCc1nnc(NS(=O)(=O)c2ccc(NC(=S)NC(=O)c3ccccc3)cc2)s1,1,-5,16,-12,-37,16,/,/
CCSc1nnc2ccc(-c3cccs3)nn12,1,-1,14,1,-3,-4,/,/
O=C(OCCN1C(=O)c2cccc3c(N4CCOCC4)ccc(c23)C1=O)c1ccc(Cl)cc1Cl,7,10,-151,144*,-26,63*,-3,-2
O=C1c2cccc3c(O)ccc(c23)C(=O)N1c1ccc(Cl)cc1,/,/,/,/,/,+,+,+
O=C1/C(=N\S(=O)(=O)c2cccs2)C([n+]2cccc(Cc3ccccc3)c2)=C([O-])c2ccccc21,-8,/,9,142*,-28,+,+,+
N[C@@H](Cc1ccc(O)cc1)c1nnc([C@H](CO)NC(=O)C2CCNCC2)o1,-1,5,6,-11,-7,6,/,/
COc1cccc(CNS(=O)(=O)c2ccc3c(c2)C(C)(C)C(=O)N3C)c1,/,/,/,/,/,0,/,/
C=C1CCN([C@@H](CC(C)C)C(=O)NCc2ccco2)S(=O)(=O)c2ccccc21,/,/,/,/,/,-1,/,/
COc1ccccc1CC(=O)N1CCN(c2ccccc2F)CC1,/,/,/,/,/,3,/,/
Cc1ccc(S(=O)(=O)c2nc(Cc3ccccc3)oc2N2CCOCC2)cc1,/,/,/,/,/,58*,14,79*
O=C(NNc1c2ccccc2nc2ccccc12)c1ccc(Cl)cc1,/,/,/,/,/,8,/,/

# Source: PubChem BioAssay
